Scp1 inh: inhibitors of human Scp-1 phosphatase | 340,000 compounds, 0.88% hits | inhibition, % at 20 µM | AID 493091 | Recombinant Scp1, phosphopeptide, malachite green phosphate absorbance;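 active means inhibition above about 50% at 20 µM, limit read from the data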
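Incubation: 45 min enzyme reaction at room temperature / System: truncated SCP-1 phosphatase (76-261aa) / Reagent: Phospho 17-mer peptide substrate / Buffer or medium: Acidic Tris acetate buffer with magnesium and detergent / Signal: absorbance at 630 nm / Doses: one concentration, 20 µM, with 1.0% DMSO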
DNMT1 block: DNMT1 (human) enzyme inhibition. P26358. DNMT1 molecular beacon, Hinp1I cleavage, fluorescence. 360,000 compounds, 0.83% hits. AID 588458. inhibition (reported as % activation of signal), % at 10 µM; in the data active means inhibition above about 50%
STEP inh: blocks human striatal-enriched tyrosine phosphatase | recombinant STEP, OMFP fluorogenic substrate, fluorescence | inhibition, % at 20 µM | 360,000 compounds, 0.25% hits;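 active means inhibition at 20 µM, scaled per plate between control wells, above about 37%, limit read from the data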
Target sequence (P54829 whole entry, looked up): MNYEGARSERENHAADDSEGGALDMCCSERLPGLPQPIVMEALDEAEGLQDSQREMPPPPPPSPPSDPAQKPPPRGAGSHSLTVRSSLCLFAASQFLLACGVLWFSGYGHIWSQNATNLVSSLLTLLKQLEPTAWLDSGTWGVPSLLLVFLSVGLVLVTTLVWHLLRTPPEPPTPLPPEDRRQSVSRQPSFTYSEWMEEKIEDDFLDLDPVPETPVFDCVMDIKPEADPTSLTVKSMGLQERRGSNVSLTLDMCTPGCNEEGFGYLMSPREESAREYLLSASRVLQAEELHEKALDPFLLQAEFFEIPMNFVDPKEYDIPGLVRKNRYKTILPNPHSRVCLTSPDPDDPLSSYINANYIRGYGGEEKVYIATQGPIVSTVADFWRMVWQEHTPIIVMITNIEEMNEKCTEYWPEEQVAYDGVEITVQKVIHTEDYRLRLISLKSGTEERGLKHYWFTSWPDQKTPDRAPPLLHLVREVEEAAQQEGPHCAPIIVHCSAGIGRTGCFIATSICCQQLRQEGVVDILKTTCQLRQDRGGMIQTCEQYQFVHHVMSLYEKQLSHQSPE
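medium = Bis-Tris buffer pH 6.0, 2.5 mM DTT, 0.005% Tween 20 | test system = STEP (striatal-enriched tyrosine phosphatase) enzyme, cell-free | measure = normalized % inhibition | compound dosing = 20 µM, 1% DMSO | also added = 25 µM OMFP | schedule = reaction 20 min, ambient temperature | measured by = fluorescence read at 480 nm ex / 540 nm em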
SUMO1 PPI mod: alters human SUMO1 binding to SIM partners | P63165 | SUMO1 binding to a labelled peptide, TR-FRET, 1 h | inhibition, % at 20 µM | 360,000 compounds, 0.33% hits; in the data active means inhibition above about 37%
LMPTP block: LMPTP (human) inhibition; 360,000 compounds, 0.22% hits; inhibition, % at 20 µM; recombinant LMPTP-A, OMFP fluorogenic substrate, fluorescence intensity;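 active means compounds that cut the enzyme signal by at least half of the control window in the single-dose screen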
Target sequence (P24666 whole entry, looked up): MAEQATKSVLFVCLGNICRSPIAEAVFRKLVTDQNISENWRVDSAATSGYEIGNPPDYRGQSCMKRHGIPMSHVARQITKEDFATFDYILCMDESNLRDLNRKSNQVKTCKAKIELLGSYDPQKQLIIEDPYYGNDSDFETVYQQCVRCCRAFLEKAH
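Buffer or medium: Bis-Tris pH 6.0, DTT, detergent; Assay system: LMPTP-A enzyme; Quantity: 0.625 nM enzyme; Detection: endpoint fluorescence intensity; Times: 50 min dark incubation at room temperature; Controls: substrate-only low control, DMSO enzyme-plus-substrate high control; Doses: single 20 µM dose; Read-out: percent inhibition versus substrate-only and uninhibited controls; Reagent: 400 µM OMFP.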
Scp1 confirm: Scp-1 (human) inhibition, single-dose confirmed; shares compounds with Scp1 inh; inhibition, % at 20 µM; 2,500 compounds, 61% hits; recombinant SCP-1 catalytic domain, phosphate release, malachite green absorbance
MG interference: interferes with malachite green readout, flagging false Scp-1 hits | AID 540313 | 2,500 tested, under 10 active | Colorimetric interference counterscreen, malachite green absorbance 630 nm | shares compounds with Scp1 inh | apparent inhibition (interference), % at 20 µM;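 further: compounds added after enzyme reaction finished so only phosphate colour detection is probed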
Scp1 DSF: validation of human Scp-1 inhibitors by thermal shift binding; shares compounds with Scp1 inh; Recombinant SCP1, Sypro Orange thermal shift Tm; thermal shift relative to vanadate control, % at 40 µM; 1,500 compounds, 25% hits;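 active means substances whose mean melting-temperature shift, as a percentage of the reference inhibitor's shift, reaches about 5.3%, limit read from the data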
Of the large screens only hits and unclear results are named; the others gave an inactive call (follow-up assays come after a bar, where shown). This is a sample that favours compounds with a hit; in the whole collection about 1.7% have one here.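 How the source made its calls, unless noted: active means inhibition of at least 30% at 20 µM; inactive means the rest.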

COc1ccc(CCNC(=O)CNC(=O)c2ccc(Br)o2)cc1OC	none
O=C(O)/C=C/c1cn(-c2ccccc2)nc1-c1cc2ccccc2oc1=O	none
CC(=O)OCC1=C(C(=O)O)N2C(=O)C(NC(=O)c3ccc(F)cc3)C2SC1 (stereo unspecified)	none
CC(C)OCCCNC(=O)C1CCN(S(=O)(=O)N2CCCCC2)CC1	none
COC(=O)c1ccc(CN2CCC(n3nccc3NC(=O)C3CCCC3)CC2)cc1	none
CCN(CC)C(=O)Cn1c(C)c(/C=C/c2cc[n+](C)cc2)c2ccccc21	Scp1 inh 63 | Scp1 confirm inactive | MG interference inactive
Cn1c(SCc2cc(=O)n3cc(Br)ccc3n2)nnc1C1COc2ccccc2O1 (stereo unspecified)	Scp1 inh 61 | Scp1 confirm 41 | MG interference inactive | Scp1 DSF inactive
COc1ccc2nc3n(c(=O)c2c1)-c1ncccc1C(=O)NC3C (stereo unspecified)	none (no result: Scp1 inh)
COc1ccc([C@H]2CC(=O)C=C(c3ccnc4ccc(Cl)cc34)C2)cc1	Scp1 inh 59 | Scp1 confirm inactive | MG interference inactive
N#CCC(=O)Nc1ccc(C(=O)NNC(=O)c2ccccc2-n2cccc2)cc1	none
Cn1c(=O)c(C(=O)CN2CC(=O)Nc3ccccc32)c(N)n(Cc2ccccc2)c1=O	none | Scp1 confirm inactive | MG interference inactive
CCN(c1ccccc1)S(=O)(=O)c1ccc2[nH]cc(C(=O)N3CCOCC3)c(=O)c2c1	Scp1 inh 52 | Scp1 confirm 40 | MG interference inactive | Scp1 DSF inactive
COc1cc(NC(=S)N2CCN(CCO)CC2)c(OC)cc1Cl	none
O=C(NCc1ccco1)c1cc2cc3ccc(Cl)cc3nc2o1	none
Cc1cc(Cl)ccc1OCC(=O)N[C@@H](Cc1ccccc1)c1nc2ccccc2[nH]1	Scp1 inh 85.7 | Scp1 confirm 36.2 | MG interference inactive | Scp1 DSF inactive
CC(=O)Nc1ccc(NC(=O)CSc2ccc(-c3ccco3)nn2)cc1	Scp1 inh 51 | Scp1 confirm inactive | MG interference inactive
Cn1c(NC(=O)C2CC2)cc(=O)n(C)c1=O	none
CSCCC(NC(=O)c1ccccc1Cl)C(=O)Nc1cccc(S(=O)(=O)N2CCCC2)c1 (stereo unspecified)	none
CCOC(=O)C1=C(C)N=c2s/c(=C\c3cccc(OCC(=O)O)c3)c(=O)n2C1c1ccccc1OC (stereo unspecified)	Scp1 inh 60.9 | Scp1 confirm 33.1 | MG interference inactive | Scp1 DSF 5.8
COc1ccc(C(C)=O)cc1CSc1nc2cc(C(=O)O)ccc2c(=O)n1Cc1ccccc1	Scp1 inh 51.0 | Scp1 confirm inactive | MG interference inactive
COc1ccc(/C=C(\NC(=O)c2ccccc2)C(=O)OC[C@@H]2CCC[N+]3(C)CCCCC23)cc1OC (stereo partly specified)	Scp1 inh 102 | Scp1 confirm 89 | MG interference inactive | Scp1 DSF inactive
O=C(COC(=O)Cc1cccs1)Nc1ccc(OC(F)(F)F)cc1	none
CC(Sc1nc2ccc(Br)cc2[nH]1)C(=O)O (stereo unspecified)	none
O=C(COc1ccccc1-c1ccccc1)NCc1ccco1	none
CCOC(=O)C1=C(C)N=c2s/c(=C/c3ccc(OCC(=O)O)cc3)c(=O)n2C1c1cc(OC)c(OC)c(OC)c1 (stereo unspecified)	none
CN(C)S(=O)(=O)c1cccc(NC(=O)COC(=O)/C=C/c2ccco2)c1	Scp1 inh 68 | Scp1 confirm 41 | MG interference inactive | Scp1 DSF inactive
CCOC(Cn1c(SCc2cc(C(C)=O)ccc2OC)nc2ccccc2c1=O)OCC	none
O=C(CSc1nc2ccccc2c(=O)n1-c1ccccc1)NC(=O)CN1CCCC1=O	Scp1 inh 58.0 | Scp1 confirm 38.8 | MG interference inactive | Scp1 DSF inactive
CCOC(=O)N1CCN(CCC(=O)Nc2ccc(C)c(Br)c2)CC1	none
[O-][N+](=Cc1ccccc1)CC1(O)CCCCC1	none (no result: Scp1 inh)
COc1ccc(OC)c(CNS(=O)(=O)c2cn(C)cn2)c1	none
C/C(=N\NC(=O)c1cccc(N/N=C(\C)c2ccco2)c1)c1ccco1	Scp1 inh 60.9 | Scp1 confirm 61.7 | MG interference inactive | Scp1 DSF 6.1
Cc1ccccc1CNC(=O)C1CCC(=O)N(Cc2cccc(F)c2)C1 (stereo unspecified)	none | Scp1 confirm inactive | MG interference inactive
Cc1ccc(C(=O)OCC(=O)c2ccc(CC(=O)N3CCOCC3)s2)cc1C	Scp1 inh 55 | Scp1 confirm 57 | MG interference inactive | Scp1 DSF inactive
Cn1c(NC(=O)c2ccc(C(C)(C)C)cc2)cc(=O)n(C)c1=O	none | Scp1 confirm inactive | MG interference inactive
CCCOc1ccc(F)cc1-c1cc(C(=O)Nc2ccc(C)c(NS(C)(=O)=O)c2)[nH]n1	none (no result: Scp1 inh)
CC1(C)CC(=O)C=C(/C=C/c2ccccc2)C1	none
O=c1/c(=C/c2ccccn2)sc2nc3ccccc3n12	none
Cc1cccc(NC(=O)CNC(=O)c2ccc3nc[nH]c3c2)c1C	Scp1 inh 68 | Scp1 confirm 51 | MG interference inactive | Scp1 DSF inactive
COc1cc(NC(=O)CNc2cccc(S(=O)(=O)N3CCOCC3)c2)cc(OC)c1	none
CN[C@H]1C[C@H]2c3[nH]c4ccccc4c3CCN2C(=O)[C@H]1[C@H](C)O	none (no result: Scp1 inh)
COc1ccc(Br)cc1C(=O)NC(=S)Nc1ccc(Cl)c(C(=O)O)c1	none
CC(=O)NCCc1ccc(S(=O)(=O)Nc2ccc(NC(=O)c3ccc(F)cc3)cc2)cc1	none
Cn1c(=O)c(C(=O)CN2CCc3ccccc32)c(N)n(Cc2ccccc2)c1=O	none
O=C(O)Cc1ccc(S(=O)(=O)N2CCCC2)s1	Scp1 inh 93.3, DNMT1 block 67.0 | Scp1 confirm 57.6 | MG interference inactive | Scp1 DSF inactive
CC1C=CC=CC=CC=CC=CC=CC=CC(OC2OC(C)C(O)C(N)C2O)CC2OC(O)(CC(O)CC(O)C(O)CCC(O)CC(O)CC(=O)OC(C)C(C)C1O)CC(O)C2C(=O)O (stereo unspecified)	Scp1 inh 89, DNMT1 block 94 | Scp1 confirm 65 | MG interference inactive | Scp1 DSF inactive
Cc1ccc(NC(=O)CC(=O)Nc2ccc(C)c(C)c2)cc1C	Scp1 inh 62 | Scp1 confirm 82 | MG interference inactive | Scp1 DSF inactive
Cc1ccc(C(C)NC(=O)c2cc3cc(Br)ccc3oc2=N)cc1 (stereo unspecified)	none
O=C(NC1CCCC1)C1c2ccccc2OCC(=O)N1Cc1ccc2c(c1)OCO2 (stereo unspecified)	none (no result: Scp1 inh, DNMT1 block, STEP inh)

Screening results: PubChem, Sanford-Burnham Center for Chemical Genomics
